Results taken from ChEMBL document CHEMBL1132623, “Structure-based design, synthesis, and biological evaluation of irreversible human rhinovirus 3C protease inhibitors. 4. Incorporation of P1 lactam moieties as L-glutamine replacements” (J Med Chem, 1999).

Key:
[1] = target: T1, Human rhinovirus A protease (Human rhinovirus sp.) (UniProt Q4U254); assay: Irreversible inhibition of human rhinovirus 3C protease
T1 sequence (whole entry): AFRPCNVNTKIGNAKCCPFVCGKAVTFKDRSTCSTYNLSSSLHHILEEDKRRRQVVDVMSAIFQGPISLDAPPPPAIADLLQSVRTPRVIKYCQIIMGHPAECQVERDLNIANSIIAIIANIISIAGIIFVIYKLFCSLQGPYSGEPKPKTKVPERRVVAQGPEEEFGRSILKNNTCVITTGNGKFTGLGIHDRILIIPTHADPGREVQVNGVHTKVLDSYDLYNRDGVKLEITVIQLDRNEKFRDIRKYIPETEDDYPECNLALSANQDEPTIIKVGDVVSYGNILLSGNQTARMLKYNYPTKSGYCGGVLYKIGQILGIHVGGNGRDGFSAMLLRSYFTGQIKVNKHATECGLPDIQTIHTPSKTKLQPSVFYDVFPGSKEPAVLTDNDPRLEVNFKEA

[2] = The 50% cytotoxic concentration was calculated as the concentration of the drug that decreased the percentage of formazan produced in drug-treated,uninfected cells to 50% of that produced in drug free uninfected cells on serotype 14.; type: functional
[3] = target: T1, Human rhinovirus A protease (Human rhinovirus sp.); assay: The EC90 was calculated as the concentration of drug that increased the percentage of formazan production in drug treated, virus infected cells to 50% of that produced by drug free uninfected cells on human rhinovirus 1A.; type: functional
[4] = target: T1, Human rhinovirus A protease (Human rhinovirus sp.); assay: The EC90 was calculated as the concentration of drug that increased the percentage of formazan production in drug treated, virus infected cells to 50% of that produced by drug free uninfected cells on human rhinovirus 2.; type: functional
[5] = target: T2, Calpain-1 catalytic subunit (Homo sapiens) (UniProt P07384); assay: % activity against calpain 1 remaining after 10-15 min at 10 uM; conditions: Sus scrofa
T2 sequence (whole entry): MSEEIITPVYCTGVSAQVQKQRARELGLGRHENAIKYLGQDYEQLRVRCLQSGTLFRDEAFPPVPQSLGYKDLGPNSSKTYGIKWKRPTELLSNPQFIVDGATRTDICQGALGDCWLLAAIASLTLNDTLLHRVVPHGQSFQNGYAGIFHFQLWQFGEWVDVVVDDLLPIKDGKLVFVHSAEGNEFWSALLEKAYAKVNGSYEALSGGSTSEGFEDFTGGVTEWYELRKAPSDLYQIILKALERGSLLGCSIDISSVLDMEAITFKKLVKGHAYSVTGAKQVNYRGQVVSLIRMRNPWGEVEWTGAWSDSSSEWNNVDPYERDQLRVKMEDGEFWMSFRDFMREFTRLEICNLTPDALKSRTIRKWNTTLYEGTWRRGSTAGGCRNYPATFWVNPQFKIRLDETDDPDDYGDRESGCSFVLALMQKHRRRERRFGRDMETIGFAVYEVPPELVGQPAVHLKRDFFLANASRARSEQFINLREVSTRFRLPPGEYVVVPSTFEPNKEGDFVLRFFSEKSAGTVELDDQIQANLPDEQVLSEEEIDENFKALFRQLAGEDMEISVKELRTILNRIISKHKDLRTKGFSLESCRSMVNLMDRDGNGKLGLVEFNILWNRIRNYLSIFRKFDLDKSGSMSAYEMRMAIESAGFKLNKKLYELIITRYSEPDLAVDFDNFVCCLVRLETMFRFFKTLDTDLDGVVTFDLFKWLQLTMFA
In short: (§1)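 Purified proteases: human liver cathepsin B, porcine erythrocyte calpain I, human neutrophil elastase, bovine chymotrypsin, human thrombin and bovine trypsin. Each enzyme was incubated with inhibitor for 10-15 min, at 10 µM or at 2 µM where specified. Residual enzyme activity is reported as % remaining.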

[6] = target: Cathepsin B (Homo sapiens) (UniProt P07858); assay: Inhibition of cathepsin B by the compound was measured as % activity of thrombin remaining after 10-15 min at 10 uM; in short: as §1
[7] = target: Chymotrypsinogen A (Bos taurus) (UniProt P00766); assay: Inhibition of Chymotrypsinogen by the compound was measured as % activity of thrombin remaining after 10-15 min at 10 uM; in short: as §1
[8] = target: T3, Neutrophil elastase (Homo sapiens) (UniProt P08246); assay: % activity against elastase remaining after 10-15 min at 10 uM; in short: as §1
T3 sequence (whole entry): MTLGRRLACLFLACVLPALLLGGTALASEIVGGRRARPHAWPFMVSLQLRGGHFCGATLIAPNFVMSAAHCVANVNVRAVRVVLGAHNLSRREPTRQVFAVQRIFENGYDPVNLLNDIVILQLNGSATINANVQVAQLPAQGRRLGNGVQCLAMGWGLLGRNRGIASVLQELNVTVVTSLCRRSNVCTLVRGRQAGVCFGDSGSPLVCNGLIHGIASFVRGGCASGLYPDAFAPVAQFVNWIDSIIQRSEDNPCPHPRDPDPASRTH

[9] = target: T1, Human rhinovirus A protease (Human rhinovirus sp.); assay: The EC90 was calculated as the concentration of drug that increased the percentage of formazan production in drug treated, virus infected cells to 50% of that produced by drug free uninfected cells on human rhinovirus-10.; type: functional
[10] = target: T1, Human rhinovirus A protease (Human rhinovirus sp.); assay: The EC90 was calculated as the concentration of drug that increased the percentage of formazan production in drug treated, virus infected cells to 50% of that produced by drug free uninfected cells on human rhinovirus-14.; type: functional
[11] = target: Prothrombin (Homo sapiens) (UniProt P00734); assay: Inhibition of thrombin by the compound was measured as % activity of thrombin remaining after 10-15 min at 10 uM; in short: as §1
[12] = target: T4, Serine protease 1 (Bos taurus) (UniProt P00760); assay: Inhibition of trypsin by the compound was measured as % activity of thrombin remaining after 10-15 min at 10 uM; in short: as §1
T4 sequence (whole entry): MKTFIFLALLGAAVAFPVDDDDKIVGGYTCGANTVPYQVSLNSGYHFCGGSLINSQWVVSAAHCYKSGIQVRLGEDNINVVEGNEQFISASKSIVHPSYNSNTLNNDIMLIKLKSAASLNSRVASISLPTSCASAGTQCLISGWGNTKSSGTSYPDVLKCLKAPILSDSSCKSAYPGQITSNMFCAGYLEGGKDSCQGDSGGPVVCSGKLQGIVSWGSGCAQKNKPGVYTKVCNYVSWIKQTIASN

chymotrypsin = assay: half life towards biological agent (chymotrypsin); type: ADME
In short: (§2)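 Compound at 25 µM in 100 mM potassium phosphate pH 7.4 was preincubated 5 min at 37 °C. Reaction was started with chymotrypsin (5 units/mL) or porcine intestinal peptidase (0.1 units/mL). Aliquots taken at 0 and 60 min were quenched in CH3CN and centrifuged. Parent was quantified by reverse-phase C8 HPLC with UV at 220 nm. 1-Naphthyl butyrate hydrolysis was the peptidase esterase control.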

[13] = half life towards biological agent (dithiothreitol 5 mM); type: ADME; conditions: dithiothreitol solution
[14] = half life towards biological agent (dog plasma); type: ADME, organism-based, Canis lupus familiaris
In short: (§3)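 Human plasma (CPDA) or heparinized animal plasma, with rat plasma diluted 1:1 in 100 mM phosphate pH 7.4, and buffer controls, n = 3. Compound was added to 25 µM final at 37 °C and sampled periodically over 1 h. Samples were quenched in CH3CN, centrifuged, dried, reconstituted and analysed by reverse-phase HPLC. 1-Naphthyl butyrate was the esterase control.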

[15] = half life towards biological agent (human plasma); type: ADME, organism-based; in short: as §3
peptidase = assay: half life towards biological agent (peptidase); type: ADME; in short: as §2
[16] = half life towards biological agent (rat plasma); type: ADME, cell-free; in short: as §3
[17] = target: T2, Calpain-1 catalytic subunit (Homo sapiens); assay: % activity against calpain 1 remaining after 10-15 min at 2 uM; conditions: Sus scrofa; in short: as §1
[18] = target: Cathepsin B (Homo sapiens) (UniProt P07858); assay: Inhibition of cathepsin B by the compound was measured as % activity of thrombin remaining after 10-15 min at 2 uM; in short: as §1
[19] = target: Chymotrypsinogen A (Bos taurus) (UniProt P00766); assay: Inhibition of Chymotrypsinogen by the compound was measured as % activity of thrombin remaining after 10-15 min at 2 uM; in short: as §1
[20] = target: T3, Neutrophil elastase (Homo sapiens); assay: % activity against elastase remaining after 10-15 min at 2 uM; in short: as §1
[21] = target: Prothrombin (Homo sapiens) (UniProt P00734); assay: Inhibition of thrombin by the compound was measured as % activity of thrombin remaining after 10-15 min at 2 uM; in short: as §1
[22] = target: T4, Serine protease 1 (Bos taurus); assay: Inhibition of trypsin by the compound was measured as % activity of thrombin remaining after 10-15 min at 2 uM; in short: as §1
[23] = Increased percentage of formazan production in drug treated virus infected cells to equal 50% control drug free uninfected cells on serotype 14
[24] = target: T1, Human rhinovirus A protease (Human rhinovirus sp.); assay: The kobs/[I] value for the irreversible inhibitors was obtained by reaction initiated by addition of 50 nM 3CP,containing 1 uM substrate and varying inhibitor concentrations on serotype 2.

## CCOC(=O)/C=C/[C@H](CN1CCNC1=O)NC(=O)[C@H](Cc1ccccc1)NC(=O)[C@H](CC(C)C)NC(=O)OCc1ccccc1
[1]
  K obs / 1: 10900 M⁻¹ s⁻¹
[2]
  CC50: > 100 µM

## CCOC(=O)/C=C/[C@H](C[C@@H]1CCCNC1=O)NC(=O)[C@H](Cc1ccc(F)cc1)NC(=O)[C@@H](NC(=O)c1cc(C)on1)C(C)C
[1]
  K obs / 1: 900000 M⁻¹ s⁻¹
[2]
  CC50: > 100 µM

## CCOC(=O)/C=C/[C@H](C[C@@H]1CCNC1=O)NC(=O)[C@H](Cc1ccccc1)NC(=O)[C@@H](NC(=O)OCc1ccccc1)C(C)C
[1]
  K obs / 1: 500000 M⁻¹ s⁻¹
[2]
  CC50: > 100 µM

## CCOC(=O)/C=C/[C@H](CCC(N)=O)NC(=O)[C@@H](CC(=O)[C@@H](NC(=O)c1cc(C)on1)C(C)C)Cc1ccc(F)cc1
[3]
  EC90: 0.63 µM
[4]
  EC90: 0.28 µM

## CCOC(=O)/C=C/[C@H](CCC(=O)NC)NC(=O)[C@H](Cc1ccccc1)NC(=O)[C@H](CC(C)C)NC(=O)OCc1ccccc1
[2]
  CC50: > 100 µM

## CCOC(=O)/C=C/[C@H](C[C@@H]1CCNC1=O)NC(=O)[C@H](Cc1ccc(F)cc1)NC(=O)[C@@H](NC(=O)c1cc(C)on1)C(C)C
[5]
  Activity: 100%
[6]
  Activity: 96%
[7]
  Activity: 101%
[8]
  Activity: 100%
[3]
  EC90: 0.14 µM
[1]
  K obs / 1: 1.5e+06 M⁻¹ s⁻¹
[4]
  EC90: 0.05 µM
[9]
  EC90: 0.14 µM
[10]
  EC90: 0.04 µM
[11]
  Activity: 103%
[12]
  Activity: 100%
[2]
  CC50: > 100 µM

## CCOC(=O)/C=C/[C@H](C[C@@H]1CCCNC1=O)NC(=O)[C@@H](CC(=O)[C@@H](NC(=O)c1cc(C)on1)C(C)C)Cc1ccc(F)cc1
[1]
  K obs / 1: 500000 M⁻¹ s⁻¹
[2]
  CC50: > 100 µM

## CCOC(=O)/C=C/[C@H](CCC(=O)N(C)C)NC(=O)[C@H](Cc1ccccc1)NC(=O)[C@H](CC(C)C)NC(=O)OCc1ccccc1
[2]
  CC50: > 100 µM

## CCOC(=O)/C=C/[C@H](C[C@@H]1CCCNC1=O)NC(=O)[C@H](Cc1ccccc1)NC(=O)[C@H](CC(C)C)NC(=O)OCc1ccccc1
[1]
  K obs / 1: 239000 M⁻¹ s⁻¹
[2]
  CC50: > 100 µM

## CCOC(=O)/C=C/[C@H](C[C@@H]1CCNC1=O)NC(=O)[C@H](Cc1ccc(F)cc1)NC(=O)[C@@H](NC(=O)c1cc(C)on1)C(C)(C)C
[5]
  Activity: 100%
[6]
  Activity: 81%
[7]
  Activity: 97%
[8]
  Activity: 96%
[1]
  K obs / 1: 980000 M⁻¹ s⁻¹
[11]
  Activity: 101%
[12]
  Activity: 95%
[2]
  CC50: > 100 µM

## CCOC(=O)/C=C/[C@H](C[C@@H]1CCNC1=O)NC(=O)[C@@H](CC(=O)[C@@H](NC(=O)c1cc(C)on1)C(C)C)Cc1ccc(F)cc1
chymotrypsin
  half-life: > 1 h
[13]
  half-life: > 0.5 h
[14]
  half-life: > 1 h
[15]
  half-life: > 1 h
peptidase
  half-life: > 1 h
[5]
  Activity: 100%
[6]
  Activity: 98%
[7]
  Activity: 100%
[8]
  Activity: 99%
[3]
  EC90: 0.041 µM
[1]
  K obs / 1: 1.09e+06 M⁻¹ s⁻¹
[4]
  EC90: 0.03 µM
[9]
  EC90: 0.1 µM
[10]
  EC90: 0.02 µM
[11]
  Activity: 100%
[12]
  Activity: 100%
[2]
  CC50: > 100 µM
[16]
  half-life: < 2 min

## CCOC(=O)/C=C/[C@H](CCC(N)=O)NC(=O)[C@H](Cc1ccccc1)NC(=O)[C@H](CC(C)C)NC(=O)OCc1ccccc1
[17]
  Activity: 100%
[18]
  Activity: 39%
[19]
  Activity: 96%
[20]
  Activity: 92%
[21]
  Activity: 101%
[22]
  Activity: 98%
[2]
  CC50: > 320 µM
[23]
  EC50: 0.54 µM

## CCOC(=O)/C=C/[C@H](C[C@@H]1CCNC1=O)NC(=O)[C@H](Cc1ccccc1)NC(=O)[C@H](CC(C)C)NC(=O)OCc1ccccc1
[1]
  K obs / 1: 257000 M⁻¹ s⁻¹
[24]
  K obs / 1: 31000 M⁻¹ s⁻¹
[2]
  CC50: > 100 µM

## CCOC(=O)/C=C/[C@H](C[C@H]1CCNC1=O)NC(=O)[C@H](Cc1ccccc1)NC(=O)[C@H](CC(C)C)NC(=O)OCc1ccccc1
[1]
  K obs / 1: 18000 M⁻¹ s⁻¹
[2]
  CC50: > 100 µM
